Experimental data published in PubChem BioAssay AID651627 (The Scripps Research Institute Molecular Screening Center, 2012).

Target: Protein-arginine deiminase type-4 (Homo sapiens) (UniProt Q9UM07)
Test: PAD4 inhibition reversibility after dialysis, late-stage follow-up, mechanism study for PAD4 inhibitor project, biochemical, BAEE substrate, colorimetric citrulline readout (AID 651627)
Conditions: recombinant PAD4, dialysis, at 100 µM, stronger effect = lower value
Method in brief: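 System: Recombinant PAD4 enzyme | Amount: 0.6 µM PAD4 | Reagent: 10 mM BAEE substrate | Benchmarks: DMSO no-compound control | Signal: Colorimetric citrulline detection, absorbance at 540 nm | Times: 20 h dialysis, 15 min BAEE reaction at 37 °C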

Sequence of Protein-arginine deiminase type-4 (Homo sapiens) (Q9UM07 whole entry, looked up): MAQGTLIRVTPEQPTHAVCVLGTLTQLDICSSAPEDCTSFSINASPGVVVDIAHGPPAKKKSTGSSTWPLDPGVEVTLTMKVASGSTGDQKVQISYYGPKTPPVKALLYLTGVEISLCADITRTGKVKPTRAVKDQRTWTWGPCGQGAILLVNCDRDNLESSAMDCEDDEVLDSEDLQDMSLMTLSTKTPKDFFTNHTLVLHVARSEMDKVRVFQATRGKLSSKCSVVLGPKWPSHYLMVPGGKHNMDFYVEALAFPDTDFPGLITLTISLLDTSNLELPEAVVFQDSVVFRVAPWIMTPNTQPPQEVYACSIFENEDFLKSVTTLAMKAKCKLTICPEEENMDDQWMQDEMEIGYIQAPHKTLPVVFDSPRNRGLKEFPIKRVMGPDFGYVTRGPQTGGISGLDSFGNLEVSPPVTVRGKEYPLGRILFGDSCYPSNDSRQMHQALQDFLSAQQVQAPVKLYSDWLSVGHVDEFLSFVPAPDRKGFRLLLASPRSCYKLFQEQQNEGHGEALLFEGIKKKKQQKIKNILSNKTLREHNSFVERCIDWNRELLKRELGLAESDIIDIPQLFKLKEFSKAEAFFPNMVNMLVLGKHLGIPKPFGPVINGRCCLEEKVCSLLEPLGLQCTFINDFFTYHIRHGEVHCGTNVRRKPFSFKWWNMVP

Row | residual activity after dialysis [%] | SMILES
1 | 0 | NC1=CC(=O)c2ccc(-c3cccc(C(=O)O)n3)nc2C1=O
2 | 2 | NC1=CC(=O)c2cccnc2C1=O
3 | 0 | COC1=C(Br)C(=O)c2ncccc2C1=O
4 | 13 | COC(=O)c1cccc(-c2ccc3c(n2)C(=O)C(N)=CC3=O)n1
5 | 12 | NC1=CC(=O)c2ccc(-c3ccccn3)nc2C1=O
